Results as given in ChEMBL document CHEMBL4359830, “Discovery and structure-activity relationship of novel diphenylthiazole derivatives as BTK inhibitor with potent activity against B cell lymphoma cell lines” (Eur J Med Chem, 2019).

What was measured:
Raji [1] = test: Induction of apoptosis in human Raji cells assessed as late apoptotic cells at 1 uM measured after 15 mins by Annexin-V-APC staining-based flow cytometric analysis (reference value: 0.57 %); assay type: functional
Ramos [2] = test: Cell cycle arrest in human Ramos cells assessed as accumulation at S phase at 0.1 uM measured after 48 hrs by propidium iodide/RNase staining based flow cytometric analysis (reference value: 56.35 %); assay type: functional
Raji [3] = test: Cell cycle arrest in human Raji cells assessed as accumulation at G0/G1 phase at 5 uM measured after 48 hrs by propidium iodide/RNase staining based flow cytometric analysis (reference value: 48.68 %); assay type: functional
Raji [4] = test: Cell cycle arrest in human Raji cells assessed as accumulation at G2/M phase at 5 uM measured after 48 hrs by propidium iodide/RNase staining based flow cytometric analysis (reference value: 18.14 %); assay type: functional
Ramos [5] = test: Induction of apoptosis in human Ramos cells assessed as early apoptotic cells at 5 uM measured after 15 mins by Annexin-V-APC staining-based flow cytometric analysis (reference value: 0.14 %); assay type: functional
Ramos [6] = test: Induction of apoptosis in human Ramos cells assessed as viable cells at 5 uM measured after 15 mins by Annexin-V-APC staining-based flow cytometric analysis (reference value: 96.5 %); assay type: functional; settings: Homo sapiens, Ramos, 0.25 h; read-out: Activity
Ramos [7] = test: Cell cycle arrest in human Ramos cells assessed as accumulation at G0/G1 phase at 0.1 uM measured after 48 hrs by propidium iodide/RNase staining based flow cytometric analysis (reference value: 37.66 %); assay type: functional
Ramos [8] = test: Cell cycle arrest in human Ramos cells assessed as accumulation at S phase at 5 uM measured after 48 hrs by propidium iodide/RNase staining based flow cytometric analysis (reference value: 56.35 %); assay type: functional
Ramos [9] = test: Induction of apoptosis in human Ramos cells assessed as late apoptotic cells at 3 uM measured after 15 mins by Annexin-V-APC staining-based flow cytometric analysis (reference value: 1.85 %); assay type: functional
Raji [10] = test: Induction of apoptosis in human Raji cells assessed as necrotic cells at 0.1 uM measured after 15 mins by Annexin-V-APC staining-based flow cytometric analysis (reference value: 1.87 %); assay type: functional
Ramos [11] = test: Cell cycle arrest in human Ramos cells assessed as accumulation at G0/G1 phase at 1 uM measured after 48 hrs by propidium iodide/RNase staining based flow cytometric analysis (reference value: 37.66 %); assay type: functional
Ramos [12] = test: Induction of apoptosis in human Ramos cells assessed as viable cells at 0.1 uM measured after 15 mins by Annexin-V-APC staining-based flow cytometric analysis (reference value: 96.5 %); assay type: functional; settings: 0.25 h, read-out: Activity
Raji [13] = test: Antiproliferative activity against human Raji cells at 40 uM measured after 72 hrs by CCK-8 assay relative to control; assay type: functional; settings: Homo sapiens, Raji, 72 h
Summary of the method: (§1)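 Ramos or Raji cells in RPMI-1640 with 10% FBS and 1% penicillin-streptomycin at 37 °C, 5% CO2. Seeded at 2000–3000 cells/well one day before compound addition. Exposure 72 h, then CCK-8 with absorbance at 450 nm. […] Single-point inhibition at 40 µM reported as mean ± standard deviation.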

Raji [14] = test: Induction of apoptosis in human Raji cells assessed as viable cells at 3 uM measured after 15 mins by Annexin-V-APC staining-based flow cytometric analysis (reference value: 97.5 %); assay type: functional; settings: 0.25 h, read-out: Activity
Ramos [15] = test: Induction of apoptosis in human Ramos cells assessed as viable cells at 1 uM measured after 15 mins by Annexin-V-APC staining-based flow cytometric analysis (reference value: 96.5 %); assay type: functional; settings: 0.25 h, read-out: Activity
Raji [16] = test: Induction of apoptosis in human Raji cells assessed as late apoptotic cells at 0.1 uM measured after 15 mins by Annexin-V-APC staining-based flow cytometric analysis (reference value: 0.57 %); assay type: functional
Raji [17] = test: Induction of apoptosis in human Raji cells assessed as viable cells at 0.1 uM measured after 15 mins by Annexin-V-APC staining-based flow cytometric analysis (reference value: 97.5 %); assay type: functional; settings: 0.25 h, read-out: Activity
Ramos [18] = test: Induction of apoptosis in human Ramos cells assessed as late apoptotic cells at 1 uM measured after 15 mins by Annexin-V-APC staining-based flow cytometric analysis (reference value: 1.85 %); assay type: functional
Ramos [19] = test: Antiproliferative activity against human Ramos cells measured after 72 hrs by CCK-8 assay; assay type: functional, cell-based; summary of the method: as §1
Raji [20] = test: Induction of apoptosis in human Raji cells assessed as early apoptotic cells at 1 uM measured after 15 mins by Annexin-V-APC staining-based flow cytometric analysis (reference value: 0.021 %); assay type: functional
Ramos [21] = test: Cell cycle arrest in human Ramos cells assessed as accumulation at G2/M phase at 5 uM measured after 48 hrs by propidium iodide/RNase staining based flow cytometric analysis (reference value: 5.98 %); assay type: functional
Ramos [22] = test: Induction of apoptosis in human Ramos cells assessed as viable cells at 3 uM measured after 15 mins by Annexin-V-APC staining-based flow cytometric analysis (reference value: 96.5 %); assay type: functional; settings: 0.25 h, read-out: Activity
Raji [23] = test: Cell cycle arrest in human Raji cells assessed as accumulation at S phase at 1 uM measured after 48 hrs by propidium iodide/RNase staining based flow cytometric analysis (reference value: 33.18 %); assay type: functional
Ramos [24] = test: Antiproliferative activity against human Ramos cells at 40 uM measured after 72 hrs by CCK-8 assay relative to control; assay type: functional; settings: Homo sapiens, Ramos, 72 h; summary of the method: as §1
Raji [25] = test: Induction of apoptosis in human Raji cells assessed as late apoptotic cells at 3 uM measured after 15 mins by Annexin-V-APC staining-based flow cytometric analysis (reference value: 0.57 %); assay type: functional
Raji [26] = test: Cell cycle arrest in human Raji cells assessed as accumulation at G0/G1 phase at 1 uM measured after 48 hrs by propidium iodide/RNase staining based flow cytometric analysis (reference value: 48.68 %); assay type: functional
Raji [27] = test: Induction of apoptosis in human Raji cells assessed as early apoptotic cells at 3 uM measured after 15 mins by Annexin-V-APC staining-based flow cytometric analysis (reference value: 0.021 %); assay type: functional
Raji [28] = test: Cell cycle arrest in human Raji cells assessed as accumulation at G2/M phase at 0.1 uM measured after 48 hrs by propidium iodide/RNase staining based flow cytometric analysis (reference value: 18.14 %); assay type: functional

CN1CCN(c2ccc(Nc3nc(-c4cccc(NC(=O)c5ccc(F)c(Cl)c5)c4)sc3C(N)=O)cc2)CC1
Activity (Raji [1]): 0.53% | Activity (Ramos [2]): 51.54% | Activity (Raji [3]): 82.55% | Activity (Raji [4]): 16.19% | Activity (Ramos [5]): 0.28% | viability at 5 µM (Ramos [6]): 1.55% | Activity (Ramos [7]): 40.13% | Activity (Ramos [8]): 14.14% | Activity (Ramos [9]): 6.43% | Activity (Raji [10]): 1.76% | Activity (Ramos [11]): 55.48% | viability at 0.1 µM (Ramos [12]): 96.4% | inhibition at 40 µM (Raji [13]): 94.4% | viability at 3 µM (Raji [14]): 95.6% | viability at 1 µM (Ramos [15]): 95.7% | Activity (Raji [16]): 0.44% | viability at 0.1 µM (Raji [17]): 97.8% | Activity (Ramos [18]): 2.23% | IC50 (Ramos [19]): 4.83 µM | Activity (Raji [20]): 0% | Activity (Ramos [21]): 2.17% | viability at 3 µM (Ramos [22]): 87.3% | Activity (Raji [23]): 21.47% | inhibition at 40 µM (Ramos [24]): 97.5% | Activity (Raji [25]): 1.52% | Activity (Raji [26]): 54% | Activity (Raji [27]): 0% | Activity (Raji [28]): 19.33%
